Here are results for 22 molecules from ChEMBL document CHEMBL1124988, “Synthesis and antimicrobial and cytotoxic activities of pyrrole-containing analogues of trichostatin A” (J Med Chem, 1990).

One series concerns Vero. The series is described as follows: Maximum nontoxic dose that allow exponential cell growth for three cell cycles. Format: functional, Chlorocebus sabaeus. A digest of the protocol:
(§1)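 Exponentially growing Vero cells were exposed to a range of compound concentrations for three cell cycles (3 days) at 37 °C in 5% CO2. Viable cells were counted by hemocytometer in duplicate samples. MNTD is the highest concentration still allowing exponential growth. TD50 is the concentration halving cell number versus untreated controls.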

Another series concerns Vaccinia virus. Briefly: Effective dose required for antiviral activity against Vaccinia virus. It is filed as functional. To be noted: Orthopoxvirus vaccinia; read-out: ED50 (the source's name).
For the next series, the system named is Human alphaherpesvirus 1. The series is described as follows: Effective dose required for antiviral activity against HSV-1 virus. Format: functional. Particulars: read-out: ED50 (the source's name). A digest of the protocol:
(§2)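 Plaque-reduction assay in Vero cells. Dose-response lines were drawn by linear regression, and ED50 is the concentration giving 50% fewer plaques than untreated, virus-infected controls.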

Another series deals with unidentified adenovirus. Briefly: Effective dose required for antiviral activity against adeno virus. Particulars: read-out: ED50 (the source's name). Format: functional. A digest of the protocol:
as §2

For series [1], the system named is African swine fever virus. Briefly: Effective dose required for antiviral activity against ASFV virus. Format: functional. To be noted: read-out: ED50 (the source's name).
The subject of series [2] is Vesicular stomatitis virus. The series is described as follows: Effective dose required for antiviral activity against VSV virus. It is filed as functional. Particulars: read-out: ED50 (the source's name).
The nature of series [3]: Toxic dose that reduced by 50% the number of cells with respect to untreated controls. Particulars: chlorocebus sabaeus, Vero cells; read-out: TD50 (the source's name). It is filed as toxicity, cell-based. A digest of the protocol:
as §1

Converted amounts (≈) assume the structure as drawn.

For `CCOC(=O)/C=C/c1cc(C(=O)c2ccc(F)cc2)cn1C`, the MNTD with Vero is 4 µg/mL. Moreover, the EC50 in the series on Vaccinia virus was 10 µg/mL (≈ 33.2 µM); in the series on Human alphaherpesvirus 1, 10 µg/mL (≈ 33.2 µM); in the series with unidentified adenovirus it was 50 µg/mL (≈ 166 µM); in series [1], 10 µg/mL (≈ 33.2 µM); in series [2], 50 µg/mL (≈ 166 µM). The CC50 in series [3] was determined as 15 µg/mL (≈ 49.8 µM).

`Cn1cc(C(=O)c2ccccc2)cc1/C=C/C(=O)NO` displayed an MNTD with Vero of 15 µg/mL. The EC50 (in the series with Vaccinia virus; in the series on Human alphaherpesvirus 1; in the series with unidentified adenovirus; in series [1]; in series [2]) was more than 30 µg/mL in each case. Also, in series [3], the CC50 was 30 µg/mL (≈ 111 µM).

In turn, `Cn1cc(C(=O)c2ccc([N+](=O)[O-])cc2)cc1/C=C/C(=O)NO` gave an MNTD in the series on Vero of 15 µg/mL. For the same molecule, the EC50 in the series with Vaccinia virus was 15 µg/mL (≈ 47.6 µM); in the series with Human alphaherpesvirus 1, 15 µg/mL (≈ 47.6 µM); in the series on unidentified adenovirus, 25 µg/mL (≈ 79.3 µM); in series [1], 25 µg/mL (≈ 79.3 µM); in series [2], more than 50 µg/mL. The CC50 in series [3] was 30 µg/mL (≈ 95.2 µM).

The molecule `CCOC(=O)/C=C/c1cc(C(=O)c2ccc(OC)cc2)cn1C` had an MNTD with Vero of 8 µg/mL. Further, the EC50 in the series on Vaccinia virus worked out at 20 µg/mL (≈ 63.8 µM); with Human alphaherpesvirus 1, 15 µg/mL (≈ 47.9 µM); with unidentified adenovirus, 4 µg/mL (≈ 12.8 µM); in series [1] it was 8 µg/mL (≈ 25.5 µM); in series [2] it was 15 µg/mL (≈ 47.9 µM). Moreover, the CC50 in series [3] came to 15 µg/mL (≈ 47.9 µM).

In the series with Vero, `CN(C)c1ccc(C(=O)c2cc(/C=C/C(=O)O)n(C)c2)cc1` had an MNTD of 125 µg/mL. The EC50 was more than 250 µg/mL with Vaccinia virus; more than 250 µg/mL in the series on Human alphaherpesvirus 1; 125 µg/mL (≈ 419 µM) in the series with unidentified adenovirus; more than 250 µg/mL in series [1]; more than 500 µg/mL in series [2]. Also, in series [3], the CC50 is more than 250 µg/mL.

In the series on Vero, `Cn1cc(C(=O)c2ccc(F)cc2)cc1/C=C/C(=O)O` had an MNTD of 15 µg/mL. The EC50 in the series with Vaccinia virus was 100 µg/mL (≈ 366 µM); with Human alphaherpesvirus 1 it was 60 µg/mL (≈ 220 µM); in the series on unidentified adenovirus it was 50 µg/mL (≈ 183 µM); in series [1], 30 µg/mL (≈ 110 µM); in series [2], more than 50 µg/mL. For the same molecule, the CC50 in series [3] is 60 µg/mL (≈ 220 µM).

In turn, `CCOC(=O)/C=C/c1cc(C(=O)c2ccc(Cl)cc2)cn1C` yielded an MNTD in the series with Vero of 250 µg/mL. The EC50 in the series with Vaccinia virus is 500 µg/mL (≈ 1570 µM); in the series with Human alphaherpesvirus 1, 350 µg/mL (≈ 1100 µM); in the series on unidentified adenovirus, 30 µg/mL (≈ 94.4 µM); in series [1], more than 500 µg/mL; in series [2], more than 1000 µg/mL. Also, the CC50 in series [3] was 500 µg/mL (≈ 1570 µM).

In the series with Vero, `Cn1cc(C(=O)c2ccc(F)cc2)cc1/C=C/C(=O)NO` gave an MNTD of 8 µg/mL. Besides, the EC50 is 15 µg/mL (≈ 52 µM) in the series with Vaccinia virus; 10 µg/mL (≈ 34.7 µM) with Human alphaherpesvirus 1; more than 50 µg/mL with unidentified adenovirus; 12 µg/mL (≈ 41.6 µM) in series [1]; more than 50 µg/mL in series [2]. In series [3], the CC50 is 15 µg/mL (≈ 52 µM).

`Cn1cc(C(=O)c2ccc(Cl)cc2)cc1/C=C/C(=O)NO` registered an MNTD in the series with Vero of 15 µg/mL. For the same molecule, the EC50 with Vaccinia virus is 30 µg/mL (≈ 98.4 µM); in the series on Human alphaherpesvirus 1 it was 30 µg/mL (≈ 98.4 µM); in the series with unidentified adenovirus, 15 µg/mL (≈ 49.2 µM); in series [1] it was 20 µg/mL (≈ 65.6 µM); in series [2] it was more than 30 µg/mL. Further, the CC50 in series [3] turned out to be 30 µg/mL (≈ 98.4 µM).

For `CCOC(=O)/C=C/c1cc(C(=O)c2ccc([N+](=O)[O-])cc2)cn1C`, the MNTD in the series with Vero came to 2 µg/mL. For the same molecule, the figures for the EC50 (in the series on Vaccinia virus; in the series with Human alphaherpesvirus 1; in series [1]) were 60 µg/mL (≈ 183 µM), 125 µg/mL (≈ 381 µM) and 60 µg/mL (≈ 183 µM), respectively. Besides, the CC50 in series [3] was determined as 8 µg/mL (≈ 24.4 µM).

`CCOC(=O)/C=C/c1cc(C(=O)c2ccccc2)cn1C` showed an MNTD in the series with Vero of 2 µg/mL. Also, the EC50 (with Vaccinia virus; with Human alphaherpesvirus 1; in the series with unidentified adenovirus; in series [1]; in series [2]) was 30 µg/mL (≈ 106 µM) throughout. Also, the CC50 in series [3] worked out at 4 µg/mL (≈ 14.1 µM).

`Cc1ccc(C(=O)c2ccn(/C=C/C(=O)O)c2)cc1`: in the series on Vero, the MNTD amounted to 30 µg/mL. The EC50 in the series on Vaccinia virus was 100 µg/mL (≈ 392 µM); with Human alphaherpesvirus 1 it was 100 µg/mL (≈ 392 µM); in the series with unidentified adenovirus, 60 µg/mL (≈ 235 µM); in series [1], 8 µg/mL (≈ 31.3 µM); in series [2], more than 125 µg/mL. Also, the CC50 in series [3] was found to be 125 µg/mL (≈ 490 µM).

`Cn1cc(C(=O)c2ccc(-n3ccnc3)cc2)cc1/C=C/C(=O)O` displayed an MNTD in the series on Vero of 125 µg/mL. The EC50 in the series with Vaccinia virus is more than 250 µg/mL; in the series with Human alphaherpesvirus 1, more than 250 µg/mL; in the series on unidentified adenovirus it was 250 µg/mL (≈ 778 µM); in series [1], 250 µg/mL (≈ 778 µM); in series [2] it was 250 µg/mL (≈ 778 µM). Moreover, the CC50 in series [3] was more than 250 µg/mL.

As for `Cn1cc(C(=O)c2ccc(N)cc2)cc1/C=C/C(=O)O`, in the series on Vero, the MNTD was more than 1000 µg/mL. The EC50 is 1000 µg/mL (≈ 3700 µM) with Vaccinia virus; more than 1000 µg/mL in the series with Human alphaherpesvirus 1; 1000 µg/mL (≈ 3700 µM) in the series with unidentified adenovirus; 250 µg/mL (≈ 925 µM) in series [1]; more than 1000 µg/mL in series [2]. Besides, in series [3], the CC50 was more than 1000 µg/mL.

In the series with Vero, `COc1ccc(C(=O)c2cc(/C=C/C(=O)O)n(C)c2)cc1` gave an MNTD of 500 µg/mL. Besides, the EC50 is 500 µg/mL (≈ 1750 µM) with Vaccinia virus; more than 500 µg/mL with Human alphaherpesvirus 1; 250 µg/mL (≈ 876 µM) in the series on unidentified adenovirus; 350 µg/mL (≈ 1230 µM) in series [1]; 1000 µg/mL (≈ 3510 µM) in series [2]. Also, in series [3], the CC50 was more than 500 µg/mL.

In turn, `Cn1cc(C(=O)c2ccc([N+](=O)[O-])cc2)cc1/C=C/C(=O)O` came in with an MNTD with Vero of 15 µg/mL. The EC50 in the series with Vaccinia virus was 15 µg/mL (≈ 50 µM); in the series on Human alphaherpesvirus 1 it was 50 µg/mL (≈ 167 µM); in the series on unidentified adenovirus it was 50 µg/mL (≈ 167 µM); in series [1] it was 50 µg/mL (≈ 167 µM); in series [2] it was more than 100 µg/mL. Moreover, in series [3], the CC50 is 60 µg/mL (≈ 200 µM).

Molecule `Cn1cc(C(=O)c2ccccc2)cc1/C=C/C(=O)O` displayed an MNTD with Vero of 250 µg/mL. Besides, the EC50 was more than 500 µg/mL with Vaccinia virus; more than 500 µg/mL in the series on Human alphaherpesvirus 1; 250 µg/mL (≈ 979 µM) in the series on unidentified adenovirus; 250 µg/mL (≈ 979 µM) in series [1]; 500 µg/mL (≈ 1960 µM) in series [2]. In series [3], the CC50 is more than 250 µg/mL.

In turn, `CCOC(=O)/C=C/c1cc(C(=O)c2ccc(N(C)C)cc2)cn1C` yielded an MNTD in the series on Vero of 2 µg/mL. The EC50 with Vaccinia virus stood at 15 µg/mL (≈ 46 µM); in the series on Human alphaherpesvirus 1, 15 µg/mL (≈ 46 µM); with unidentified adenovirus, 15 µg/mL (≈ 46 µM); in series [1], 8 µg/mL (≈ 24.5 µM); in series [2] it was 8 µg/mL (≈ 24.5 µM). Also, the CC50 in series [3] came to 4 µg/mL (≈ 12.3 µM).

The molecule `CCOC(=O)/C=C/c1cc(C(=O)c2ccc(-n3ccnc3)cc2)cn1C` showed an MNTD with Vero of 15 µg/mL. The EC50 with Vaccinia virus was more than 500 µg/mL; with Human alphaherpesvirus 1, 500 µg/mL (≈ 1430 µM); with unidentified adenovirus, 15 µg/mL (≈ 42.9 µM); in series [1] it was 30 µg/mL (≈ 85.9 µM); in series [2], 500 µg/mL (≈ 1430 µM). In addition, in series [3], the CC50 is 30 µg/mL (≈ 85.9 µM).

Regarding `Cn1cc(C(=O)c2ccc(Cl)cc2)cc1/C=C/C(=O)O`, in the series with Vero, the MNTD was 30 µg/mL. Also, the EC50 with Vaccinia virus was 100 µg/mL (≈ 345 µM); with Human alphaherpesvirus 1, 500 µg/mL (≈ 1730 µM); in the series with unidentified adenovirus it was more than 500 µg/mL; in series [1], more than 250 µg/mL; in series [2], 250 µg/mL (≈ 863 µM). For the same molecule, the CC50 in series [3] worked out at 125 µg/mL (≈ 431 µM).

Molecule `Nc1nc2c(ncn2COCCO)c(=O)[nH]1` [ACYCLOVIR] returned an MNTD in the series on Vero of 40 µg/mL. For the same molecule, the EC50 in the series on Vaccinia virus is more than 110 µg/mL; in the series with Human alphaherpesvirus 1 it was 0.02 µg/mL (≈ 0.0888 µM); in series [1], 40 µg/mL (≈ 178 µM); in series [2], more than 40 µg/mL. Also, the CC50 in series [3] was found to be 240 µg/mL (≈ 1070 µM).

Take `Nc1ncnc2c1ncn2[C@@H]1O[C@H](CO)[C@@H](O)[C@@H]1O` [VIDARABINE]: the MNTD in the series with Vero was determined as 6 µg/mL. For the same molecule, the EC50 is 16 µg/mL (≈ 59.9 µM) in the series with Vaccinia virus, 10 µg/mL (≈ 37.4 µM) in the series on Human alphaherpesvirus 1, 40 µg/mL (≈ 150 µM) in series [1] and more than 10 µg/mL in series [2]. In series [3], the CC50 is 10 µg/mL (≈ 37.4 µM).
